Here are results for six compounds from ChEMBL document CHEMBL1148694, “Calcitriol derivatives with two different side-chains at C-20. Part 4: further chain modifications that alter VDR-dependent monocytic differentiation potency in human leukemia cells” (2007).

SMILES strings stand for the structures. Activity calls are given as the source filed them. The calls are words filed in the database; no cut-off is given here.

Assay [1] is described as follows: Induction of differentiation in human HL60-G cells assessed as CD11b expression. The class given is functional. In a few lines:
(§1)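 HL60-G33 cells in RPMI 1640 with 10% bovine calf serum at 37 °C, 5% CO2, given compounds in fresh medium (ethanol vehicle); 1,25D at 0.1, 1 and 10 nM. 1×10^6 cells washed twice in PBS, stained on ice for 45 min with MO1-FITC (CD11b) and MY4-RD1 (CD14), then washed. Flow cytometry with acquisition set on isotype controls.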

Assay [2] is described as follows: Induction of differentiation in human HL60-G cells assessed as CD14 expression. The class given is functional. In a few lines: as §1
Assay [3] can be described thus: Induction of differentiation in human HL60-G cells assessed as CD11b expression relative to 1-alpha,25-dihydroxyvitamin D3. The class given is functional. An outline of the steps:
as §1

Assay [4] is described as follows: Induction of differentiation in human HL60-G cells assessed as CD14 expression relative to 1-alpha,25-dihydroxyvitamin D3. The class given is functional. In a few lines: as §1
Assay [5] in a line: (§2) Induction of CYP24 mRNA expression in human HL60-G cells at 1 nM after 12 hrs relative to 1-alpha,25-dihydroxyvitamin D3. The class given is functional. In a few lines: (§3)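 HL60-G33 cells exposed to 1 nM compound for 12 h. Total RNA from 5×10^6 cells was DNase-treated, and 1 μg was reverse transcribed with MuLV RT and oligo-d(T). CYP24 transcript measured by SYBR green real-time PCR on a LightCycler with ARP0 as internal control. Values normalized to 1,25D treatment.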

Another assay has as its system HL60-40AF. The assay can be described thus: Induction of differentiation in 1-alpha,25-dihydroxyvitamin D3 resistant human HL60-40AF cells. The class given is functional, cell-based. An outline of the steps: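 Differentiation-resistant HL60-40AF subclone adapted to grow in 1,25D, cultured in RPMI 1640 with 10% bovine calf serum. Compounds given in fresh medium with ethanol vehicle; 1,25D at 10 and 100 nM. 1×10^6 cells washed in PBS, stained on ice for 45 min with MY4-RD1 (CD14) and MO1-FITC (CD11b). Read by flow cytometry, gated on isotype controls.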

Assay [6] can be described thus: Cell cycle arrest in HL60-G cells assessed as accumulation at G1 phase after 48 to 72 hrs. The class given is functional, cell-based. As to conditions: Homo sapiens. In a few lines: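 HL60-G33 cells in RPMI 1640 with 10% bovine calf serum, 37 °C, 5% CO2, given compounds in fresh medium (ethanol vehicle) for 48 and 72 h over increasing concentrations. 1×10^6 cells fixed in 75% ethanol at -20 °C overnight, treated with RNase A 100 U/mL at 37 °C for 1 h, stained with propidium iodide 10 μg/mL. Flow cytometry; G1/S ratio.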

The next assay deals with HL60-G. The assay is described as §2. The class given is functional. In a few lines:
as §3

In the case of `C=C1/C(=C\C=C2/CCC[C@@]3(C)C2CC[C@@H]3[C@H](C)CCCC(C)(C)O)C[C@@H](O)C[C@H]1O` (stereo partly specified), the results for the ED20 in assay [1] and in assay [2] were 1.2 nM and 0.57 nM, respectively.

Consider `C=C1/C(=C\C=C2/CCC[C@@]3(C)C2CC[C@@H]3[C@]2(CCCC(C)(C)O)C[C@H]2CCC(C)(C)O)C[C@@H](O)C[C@H]1F` (stereo partly specified), for which the ED20 in assay [2] is reported as greater than 500 nM. In addition, the Activity is listed as less than 0.002 in assay [3] and less than 0.001 in assay [4].

Consider `CC(C)(O)CC[C@@H]1C[C@@]1(CC#CC(O)(C(F)(F)F)C(F)(F)F)[C@H]1CCC2/C(=C/C=C3C[C@@H](O)C[C@H](O)C3)CCC[C@@]21C` (stereo partly specified), for which the values for the ED20 in assay [1] and in assay [2] were 1.17 nM and 0.46 nM, respectively. The Activity in assay [3] is 1.03; in assay [4] it was 1.24. For the same compound, the Fold change in assay [5] came out at 2.5. Moreover, in the assay with HL60-40AF, the result was Active.

Consider `C=C1/C(=C\C=C2/CCC[C@@]3(C)C2CC[C@@H]3[C@]2(CC#CC(O)(C(F)(F)F)C(F)(F)F)C[C@H]2CCC(C)(C)O)C[C@@H](O)C[C@@H]1O` (stereo partly specified), for which the ED20 is given as 0.52 nM in assay [1] and 0.24 nM in assay [2]. Also, the Activity in assay [3] came to 2.31; in assay [4], 2.38. For the same compound, the Fold change in assay [5] came out at 30. Further, the outcome (in assay [6]; in the assay with HL60-40AF) was Active.

Take `CC(C)(O)CCC[C@@]1([C@H]2CCC3/C(=C/C=C4C[C@@H](O)C[C@H](O)C4)CCC[C@@]32C)C[C@H]1CCC(C)(C)O` (stereo partly specified): the ED20 in assay [1] amounted to 98.75 nM; in assay [2] it was 66.03 nM. Besides, the Activity in assay [3] was 0.01; in assay [4], 0.009.

Regarding `C=C1/C(=C\C=C2/CCC[C@@]3(C)C2CC[C@@H]3[C@]2(CCCC(C)(C)O)C[C@H]2CCC(C)(C)O)C[C@@H](O)C[C@@H]1O` (stereo partly specified), the ED20 amounted to 19.75 nM in assay [1] and 9.97 nM in assay [2]. In assay [3], the Activity was 0.06. In the assay on HL60-G, the result was inactive.
